The source made the active and inactive calls. The rule behind the calls is not given here.
Assays:
[1] = system: K562; assay: Cytotoxicity against human K-562 assessed as growth inhibition at 10 uM by NCI protocol relative to control; format: functional; details: read-out: GI
Outline: (§1)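 Run by NCI as a single-dose screen at 10 μM across the sixty-cell-line panel, which covers nine human tumour tissue types. The read-out is percent growth inhibition of treated cells relative to untreated cells.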

[2] = system: MOLT-4; assay: Cytotoxicity against human MOLT-4 assessed as growth inhibition at 10 uM by NCI protocol relative to control; format: functional; details: read-out: GI; outline: as §1
[3] = system: RPMI-8226; assay: Cytotoxicity against human RPMI-8226 assessed as growth inhibition at 10 uM by NCI protocol relative to control; format: functional; details: read-out: GI; outline: as §1
[4] = system: A549; assay: Cytotoxicity against human A549 assessed as growth inhibition at 10 uM by NCI protocol relative to control; format: functional; details: read-out: GI; outline: as §1
[5] = system: EKVX; assay: Cytotoxicity against human EKVX assessed as growth inhibition at 10 uM by NCI protocol relative to control; format: functional; details: read-out: GI; outline: as §1
[6] = system: HOP-92; assay: Cytotoxicity against human HOP-92 assessed as growth inhibition at 10 uM by NCI protocol relative to control; format: functional; outline: as §1
[7] = system: NCI-H23; assay: Cytotoxicity against human NCI-H23 assessed as growth inhibition at 10 uM by NCI protocol relative to control; format: functional; details: read-out: GI; outline: as §1
[8] = system: NCI-H460; assay: Cytotoxicity against human NCI-H460 assessed as growth inhibition at 10 uM by NCI protocol relative to control; format: functional; details: read-out: GI; outline: as §1
[9] = system: HCC 2998; assay: Cytotoxicity against human HCC-2998 assessed as growth inhibition at 10 uM by NCI protocol relative to control; format: functional; details: read-out: GI; outline: as §1
[10] = system: HT-29; assay: Cytotoxicity against human HT29 assessed as growth inhibition at 10 uM by NCI protocol relative to control; format: functional; details: read-out: GI; outline: as §1
[11] = system: KM12; assay: Cytotoxicity against human KM12 assessed as growth inhibition at 10 uM by NCI protocol relative to control; format: functional; details: read-out: GI; outline: as §1
[12] = system: SW-620; assay: Cytotoxicity against human SW-620 assessed as growth inhibition at 10 uM by NCI protocol relative to control; format: functional; details: read-out: GI
Outline: (§2)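 Run by the NCI under its standard protocol: one dose of 10 μM against a sixty-line panel from nine human tumour tissues. Result given as percent growth inhibition of treated cells relative to untreated cells.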

[13] = system: SF-268; assay: Cytotoxicity against human SF-268 assessed as growth inhibition at 10 uM by NCI protocol relative to control; format: functional; details: read-out: GI; outline: as §1
[14] = system: SF-295; assay: Cytotoxicity against human SF-295 assessed as growth inhibition at 10 uM by NCI protocol relative to control; format: functional; details: read-out: GI; outline: as §1
[15] = system: SF-539; assay: Cytotoxicity against human […] assessed as growth inhibition at 10 uM by NCI protocol relative to control; format: functional; details: read-out: GI; outline: as §1
[16] = system: SNB-19; assay: Cytotoxicity against human SNB-19 assessed as growth inhibition at 10 uM by NCI protocol relative to control; format: functional; details: read-out: GI; outline: as §2
[17] = system: SNB-75; assay: Cytotoxicity against human SNB-75 assessed as growth inhibition at 10 uM by NCI protocol relative to control; format: functional; details: read-out: GI; outline: as §2
[18] = system: U-251; assay: Cytotoxicity against human U251 assessed as growth inhibition at 10 uM by NCI protocol relative to control; format: functional; details: read-out: GI; outline: as §2
[19] = system: LOX IMVI; assay: Cytotoxicity against human LOX IMVI assessed as growth inhibition at 10 uM by NCI protocol relative to control; format: functional; details: read-out: GI; outline: as §1
[20] = system: Malme-3M; assay: Cytotoxicity against human MALME-3M assessed as growth inhibition at 10 uM by NCI protocol relative to control; format: functional; details: read-out: GI; outline: as §1
[21] = system: MDA-MB-435; assay: Cytotoxicity against human MDA-MB-435 assessed as growth inhibition at 10 uM by NCI protocol relative to control; format: functional, cell-based; outline: as §1
[22] = system: SK-MEL-2; assay: Cytotoxicity against human SK-MEL-2 assessed as growth inhibition at 10 uM by NCI protocol relative to control; format: functional; details: read-out: GI; outline: as §1
[23] = system: SK-MEL-28; assay: Cytotoxicity against human SK-MEL-28 assessed as growth inhibition at 10 uM by NCI protocol relative to control; format: functional; details: read-out: GI; outline: as §1
[24] = system: SK-MEL-5; assay: Cytotoxicity against human SK-MEL-5 assessed as growth inhibition at 10 uM by NCI protocol relative to control; format: functional; details: read-out: GI; outline: as §1
[25] = system: UACC-257; assay: Cytotoxicity against human UACC-257 assessed as growth inhibition at 10 uM by NCI protocol relative to control; format: functional; details: read-out: GI; outline: as §2
[26] = system: UACC-62; assay: Cytotoxicity against human UACC-62 assessed as growth inhibition at 10 uM by NCI protocol relative to control; format: functional; details: read-out: GI; outline: as §2
[27] = system: IGROV-1; assay: Cytotoxicity against human IGROVI assessed as growth inhibition at 10 uM by NCI protocol relative to control; format: functional; details: read-out: GI; outline: as §1
[28] = system: OVCAR-3; assay: Cytotoxicity against human OVCAR-3 assessed as growth inhibition at 10 uM by NCI protocol relative to control; format: functional; details: read-out: GI; outline: as §1
[29] = system: OVCAR-4; assay: Cytotoxicity against human OVCAR-4 assessed as growth inhibition at 10 uM by NCI protocol relative to control; format: functional; details: read-out: GI; outline: as §1
[30] = system: OVCAR-8; assay: Cytotoxicity against human OVCAR-8 assessed as growth inhibition at 10 uM by NCI protocol relative to control; format: functional; details: read-out: GI; outline: as §1
[31] = system: NCI/ADR-RES; assay: Cytotoxicity against human NCl/ADR-RES assessed as growth inhibition at 10 uM by NCI protocol relative to control; format: functional; details: read-out: GI; outline: as §1
[32] = system: SK-OV-3; assay: Cytotoxicity against human SK-OV-3 assessed as growth inhibition at 10 uM by NCI protocol relative to control; format: functional; details: read-out: GI; outline: as §1
[33] = system: 786-0; assay: Cytotoxicity against human 786-0 assessed as growth inhibition at 10 uM by NCI protocol relative to control; format: functional; details: read-out: GI; outline: as §1
[34] = system: A498; assay: Cytotoxicity against human A498 assessed as growth inhibition at 10 uM by NCI protocol relative to control; format: functional; details: read-out: GI; outline: as §1
[35] = system: ACHN; assay: Cytotoxicity against human ACHN assessed as growth inhibition at 10 uM by NCI protocol relative to control; format: functional; details: read-out: GI; outline: as §1
[36] = system: CAKI-1; assay: Cytotoxicity against human Caki1 assessed as growth inhibition at 10 uM by NCI protocol relative to control; format: functional; details: read-out: GI; outline: as §1
[37] = system: RXF 393; assay: Cytotoxicity against human RXF 393 assessed as growth inhibition at 10 uM by NCI protocol relative to control; format: functional; details: read-out: GI; outline: as §1
[38] = system: SN12C; assay: Cytotoxicity against human SN12C assessed as growth inhibition at 10 uM by NCI protocol relative to control; format: functional; details: read-out: GI; outline: as §2
[39] = system: PC-3; assay: Cytotoxicity against human PC3 assessed as growth inhibition at 10 uM by NCI protocol relative to control; format: functional; details: read-out: GI; outline: as §1
[40] = system: MCF7; assay: Cytotoxicity against human MCF7 assessed as growth inhibition at 10 uM by NCI protocol relative to control; format: functional; details: read-out: GI; outline: as §1
[41] = system: MDA-MB-231; assay: Cytotoxicity against human MDA-MB-231 assessed as growth inhibition at 10 uM by NCI protocol relative to control; format: functional; details: read-out: GI; outline: as §1
[42] = system: Hs-578T; assay: Cytotoxicity against human HS 578T assessed as growth inhibition at 10 uM by NCI protocol relative to control; format: functional; details: read-out: GI; outline: as §1
[43] = system: MDA-MB-468; assay: Cytotoxicity against human MDA-MB-468 assessed as growth inhibition at 10 uM by NCI protocol relative to control; format: functional; details: read-out: GI; outline: as §1

O=C(CN1CCN(c2cc(=O)n(-c3ccccc3)c3ccccc23)CC1)Nc1nc(-c2ccccc2)cs1
inhibition of growth at 10 µM [1]: 77.6%
inhibition of growth at 10 µM [2]: 82.2%
inhibition of growth at 10 µM [3]: 53.8%
inhibition of growth at 10 µM [4]: 43.8%
inhibition of growth at 10 µM [5]: 54.5%
growth inhibition (GI) [6]: inactive
inhibition of growth at 10 µM [7]: 39.2%
inhibition of growth at 10 µM [8]: 67.8%
inhibition of growth at 10 µM [9]: 18.2%
inhibition of growth at 10 µM [10]: 27%
inhibition of growth at 10 µM [11]: 37%
inhibition of growth at 10 µM [12]: 31.4%
inhibition of growth at 10 µM [13]: 20.8%
inhibition of growth at 10 µM [14]: 33.3%
inhibition of growth at 10 µM [15]: 22.9%
inhibition of growth at 10 µM [16]: 14.8%
inhibition of growth at 10 µM [17]: 28.4%
inhibition of growth at 10 µM [18]: 40.8%
inhibition of growth at 10 µM [19]: 50.5%
inhibition of growth at 10 µM [20]: 30.3%
growth inhibition (GI) [21]: inactive
inhibition of growth at 10 µM [22]: 11.1%
inhibition of growth at 10 µM [23]: 28.8%
inhibition of growth at 10 µM [24]: 94.7%
inhibition of growth at 10 µM [25]: 51.5%
inhibition of growth at 10 µM [26]: 36.1%
inhibition of growth at 10 µM [27]: 32.5%
inhibition of growth at 10 µM [28]: 27.5%
inhibition of growth at 10 µM [29]: 76.7%
inhibition of growth at 10 µM [30]: 30.2%
inhibition of growth at 10 µM [31]: 37.3%
inhibition of growth at 10 µM [32]: 29.2%
inhibition of growth at 10 µM [33]: 10.7%
inhibition of growth at 10 µM [34]: 33.8%
inhibition of growth at 10 µM [35]: 36.2%
inhibition of growth at 10 µM [36]: 38.6%
inhibition of growth at 10 µM [37]: 23.1%
inhibition of growth at 10 µM [38]: 17.9%
inhibition of growth at 10 µM [39]: 67.5%
inhibition of growth at 10 µM [40]: 72.4%
inhibition of growth at 10 µM [41]: 37.5%
inhibition of growth at 10 µM [42]: 17.1%
inhibition of growth at 10 µM [43]: 86.7%

O=C(CN1CCN(c2cc(=O)n(-c3ccccc3)c3ccccc23)CC1)Nc1nc(-c2ccc(Cl)cc2)cs1
inhibition of growth at 10 µM [1]: 75.8%
inhibition of growth at 10 µM [2]: 71%
inhibition of growth at 10 µM [3]: 63.3%
inhibition of growth at 10 µM [4]: 47.4%
inhibition of growth at 10 µM [5]: 57.3%
growth inhibition (GI) [6]: inactive
inhibition of growth at 10 µM [7]: 50.2%
inhibition of growth at 10 µM [8]: 45.2%
inhibition of growth at 10 µM [10]: 36.2%
inhibition of growth at 10 µM [11]: 35.3%
inhibition of growth at 10 µM [12]: 25.7%
inhibition of growth at 10 µM [13]: 45.5%
inhibition of growth at 10 µM [14]: 37.4%
inhibition of growth at 10 µM [15]: 23.9%
inhibition of growth at 10 µM [16]: 36%
inhibition of growth at 10 µM [17]: 32.5%
inhibition of growth at 10 µM [18]: 36.2%
inhibition of growth at 10 µM [19]: 41.6%
inhibition of growth at 10 µM [20]: 44.9%
growth inhibition (GI) [21]: inactive
inhibition of growth at 10 µM [22]: 24.4%
inhibition of growth at 10 µM [23]: 30.8%
inhibition of growth at 10 µM [24]: 94.9%
inhibition of growth at 10 µM [25]: 72%
inhibition of growth at 10 µM [26]: 38.5%
inhibition of growth at 10 µM [27]: 34.5%
inhibition of growth at 10 µM [28]: 32.9%
inhibition of growth at 10 µM [29]: 80.3%
inhibition of growth at 10 µM [30]: 40.6%
inhibition of growth at 10 µM [31]: 45.1%
inhibition of growth at 10 µM [32]: 28.6%
inhibition of growth at 10 µM [33]: 32.4%
inhibition of growth at 10 µM [34]: 59.2%
inhibition of growth at 10 µM [35]: 44.9%
inhibition of growth at 10 µM [36]: 50.4%
inhibition of growth at 10 µM [37]: 33%
inhibition of growth at 10 µM [38]: 25.9%
inhibition of growth at 10 µM [39]: 65%
inhibition of growth at 10 µM [40]: 79.9%
inhibition of growth at 10 µM [41]: 25.3%
inhibition of growth at 10 µM [43]: 90.4%

Source: ChEMBL document CHEMBL4819122, “Novel 4-(piperazin-1-yl)quinolin-2(1H)-one bearing thiazoles with antiproliferative activity through VEGFR-2-TK inhibition” (Bioorg Med Chem, 2021)
